Compounds with a hit are over-represented: about 2.2% of the library has one in this group of screens.
IEC-6 tox – counter-screen for KLF5 inhibitors: cytotoxicity in IEC-6 cells; inhibition, % at 5 µM; 0.78% of 290,000 active; AID 1825; IEC-6 cytotoxicity, luminescence viability;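 note: 0% = plate median of test compound wells and 100% = cytotoxic reference compound wells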
Ba/F3 V617F tox – loss of viability in JAK2V617F-driven Ba/F3 cells. Ba/F3 EpoR-JAK2V617F viability, ATP luminescence. inhibition, % at 5.6 µM. 1.1% of 220,000 active. AID 1446;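 active = inhibition above the campaign mean plus 3 SD over all tested compounds, cut at about 24% in these data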;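 note: cytokine-independent growth of Ba/F3 cells driven by EpoR plus mutant JAK2; 0% = DMSO-treated cells and 100% = JAK inhibitor I control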
BaF3 parental – reduces parental Ba/F3 cell viability, JAK2V617F counter-screen. CellTiter-Glo ATP luminescence. inhibition, % at 5.6 µM. 1.1% of 220,000 active. AID 1486;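 active = inhibition above a per-campaign cutoff, the mean inhibition of all tested compounds plus 3 SD, cut at about 27% in these data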;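 note: 0% = DMSO wells and 100% = JAK Inhibitor I control wells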
b-catenin transl – beta-catenin nuclear translocation modulation | HeLa beta-catenin nuclear translocation, immunofluorescence imaging | 0.3% of 190,000 active | AID 1665 | nuclear translocation activity, % at 5 µM;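 active = nuclear translocation activity above 50% at 5 µM, with a well cell count of 50 or more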;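 note: per-cell ratio of nuclear to cytoplasmic median beta-catenin stain intensity; plate controls were DMSO negative control for no effect and GSK-3 inhibitor IX positive control for full effect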
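Test system: human HeLa cells, endogenous beta-catenin. Times: 24 h compound exposure, 37°C. Measured by: beta-catenin immunofluorescence imaging with DAPI.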
MT stabilize HCS – stabilizes microtubules in HeLa cells; % tubulin-high responders, % at 10 µM; 0.83% of 200,000 active; HeLa tubulin immunostaining HCS, 24 h; share of cells brighter than vehicle mean+2SD;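 active = plate Z-score above 3 for both tubulin-high and condensed-nucleus cell shares, with cell loss under 80%, at 10 µM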;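 note: anti alpha tubulin signal scored within the nucleus-defined area of each cell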
APP 5UTR inh – APP translation inhibition. inhibition, % at 2 µM. 0.82% of 190,000 active. SH-SY5Y APP 5'UTR-luciferase reporter, luminescence;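 active = inhibition above a set limit, derived from the sample mean plus 3 SD, cut at about 45% in these data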
BaF3 tox 2 – reduces parental Ba/F3 viability, JAK2V617F counter-screen | shares compounds with Ba/F3 V617F tox | CellTiter-Glo luminescence; cells kept alive by added IL-3 | inhibition, % at 5.6 µM | 31% of 580 active;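 active = cell growth inhibition above the hit limit set in the earlier mutant JAK2 cell screen, cut at about 27% in these data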;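 note: plate controls were DMSO-treated cells for no effect and JAK Inhibitor I control wells for full effect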
JAK2V617F conf – Ba/F3 EpoR-JAK2V617F viability loss, confirmation; CellTiter-Glo luminescence; inhibition, % at 5.6 µM; AID 1521; 66% of 580 active; shares compounds with Ba/F3 V617F tox;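 active = mean inhibition above the hit cutoff derived in the earlier primary screen, cut at about 25% in these data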;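 note: 0% = DMSO-treated cells and 100% = JAK inhibitor I control wells; higher means lower luminescence from reduced cell ATP and viability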
IEC-6 cytotox cf – IEC-6 cytotoxicity, confirmation assay; inhibition, % at 5 µM; 63% of 1,900 active; IEC-6 rat intestinal epithelial viability, luminescence; shares compounds with IEC-6 tox;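 note: 0% = vehicle and 100% = reference cytotoxic drug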
The depositor's hits bear a star; nt = not tested or not shown. Cut-off read from the data, not from the text of the source, unless noted: active = inhibition above about 22%; inactive = the rest.

SMILES	IEC-6 tox	Ba/F3 V617F tox	BaF3 parental	b-catenin transl	MT stabilize HCS	APP 5UTR inh	IEC-6 cytotox cf	others
O=C(NCc1ccccc1)c1c(Cl)nc(Cl)c(Cl)c1Cl	23*	nt	nt	nt	nt	nt	-4
FC(F)(F)C(F)(F)c1nnc2ccc(-n3ccnc3)nn12	0	2	5	-2	2	20	nt
CC(=O)c1cc2c(cc1NS(=O)(=O)c1ccccc1C)OCO2	4	-1	4	0	3	6	nt
Cc1ccccc1-n1nnnc1Sc1nnnn1-c1ccccc1	4	4	0	0	1	5	nt
Cc1cc(C)n(C(=O)/C=C/c2cccs2)n1	-1	-1	0	-1	nt	nt	nt
COc1ccc(-c2cc(C)no2)cc1S(=O)(=O)N(C)c1ccc(C)cc1	28*	nt	nt	nt	nt	nt	25*
COc1ccccc1CNS(=O)(=O)c1ccc(S(=O)(=O)NC2CC2)cc1	9	nt	nt	nt	nt	nt	nt
O=C(Nc1c2c(nn1-c1ccccc1)CS(=O)C2)c1ccc2c(c1)OCO2 (centres undefined)	-1	nt	nt	nt	nt	nt	nt
Cc1c(NC(=O)CC(=O)Nc2c(C)n(C)n(-c3ccccc3)c2=O)c(=O)n(-c2ccccc2)n1C	2	-2	4	1	5	3	nt
O=C(Nc1ccc(F)cc1)C1CCN(S(=O)(=O)c2cccc3nonc23)CC1	-4	nt	nt	nt	nt	nt	nt
COc1cc(=O)[nH]c(SC(C)C(=O)Nc2cc(C)on2)n1 (centres undefined)	-1	nt	nt	nt	nt	nt	nt
CC(=O)Nc1ccc(NC(=O)c2nc(S(=O)(=O)Cc3ccccc3)ncc2Cl)cc1	26*	nt	nt	nt	nt	nt	1
Nc1nc(Nc2ccccc2)nc2ccccc12	22*	11	15	-3	1	-155	15
CC1CC(C)CN(S(=O)(=O)c2ccc(C(=O)N3CCOCC3)cc2)C1 (centres undefined)	-4	nt	nt	nt	nt	nt	nt
Cc1ccccc1NS(=O)(=O)c1ccc(N2CCCC2=O)cc1	55*	85*	72*	100*	37*	74*	44*
CC1(C(=O)OCC(=O)Nc2ccc3ccccc3c2)CC1(Cl)Cl (centres undefined)	6	-1	2	-3	2	-26	nt
COc1ccccc1N1C(N)=NC(N)=NC1(C)C	0	20	17	0	5	-4	nt
Cc1ccc(NC(=Nc2ccc(Br)cc2)N2CCOCC2)cc1C	-3	nt	nt	nt	nt	nt	nt
Cc1ccc(C(=O)Cn2c(C(=O)O)cc3ccccc32)cc1	-1	nt	nt	nt	nt	nt	nt
CCOC(=O)c1sc(N)c(C(=O)Nc2ccccc2OC)c1C	38*	40*	36*	80*	22*	47*	46*
COc1ccc(NC(=O)c2c(N)no[n+]2[O-])cc1	33*	-4	0	4	7	18	28*
Cc1ccc(NC(=S)N(Cc2cccc(Br)c2)CC2CCC(C(=O)O)CC2)cc1 (centres undefined)	-6	-3	6	-1	4	-16	nt
CCOc1ccc(-c2nnn(CC(=O)NCc3ccco3)n2)cc1OCC	-3	-1	6	-5	4	15	nt
O=C(Nc1nc2ccccc2s1)c1cnccn1	-1	-1	4	2	2	-56	nt
COC(=O)c1ccc(C(=O)NC2CCCc3c2cnn3-c2ccc(C)c(C)c2)cc1 (centres undefined)	76*	nt	nt	nt	nt	nt	58*
SMILES	IEC-6 tox	Ba/F3 V617F tox	BaF3 parental	b-catenin transl	MT stabilize HCS	APP 5UTR inh	IEC-6 cytotox cf	others
CCc1ccccc1-n1ncc(C(=O)Nc2ccccc2OC)c1C	-5	nt	nt	nt	nt	nt	nt
COc1ccccc1C1CC(=O)Nc2cc(C)c(C)cc21 (centres undefined)	36*	nt	nt	nt	nt	nt	6
O=c1[nH]c(/C=C/c2ccccc2Cl)nc2ccccc12	39*	nt	nt	nt	nt	nt	24*
CCCCNc1cc(C)nc(NCc2ccccc2)n1	23*	50*	45*	38	10*	-12	2
CC(CC(=O)NC1CCCC1)c1ccccc1 (centres undefined)	-6	0	2	-3	1	0	nt
CCOc1ccccc1C1CC(=O)Nc2cc(OC)c(OC)c(OC)c21 (centres undefined)	-4	-1	2	-3	3	-5	nt
CCOc1ncccc1C(=O)N1CCN(c2cc(Cl)ccc2C)CC1	82*	65*	68*	84*	11	91*	61*
Cc1ccc(/C=C2/NC(=O)N(Cc3ccccc3)C2=O)s1	4	-4	0	2	2	-8	nt
COc1ccccc1CN(C)C(=O)c1ccccc1Sc1ccccc1C#N	10	nt	nt	nt	nt	nt	nt
Cc1nc2ccc(C(=O)N3c4ccccc4CC3C)cc2s1 (centres undefined)	25*	3	12	6	19*	4	34*
O=C(NCc1cccnc1)c1ccc(NC(=O)c2cccc([N+](=O)[O-])c2)cc1	75*	21	0	2	1	10	8
CCn1cc(C(=O)NC2CCCc3c2cnn3-c2cccc(C)c2C)cn1 (centres undefined)	22*	nt	nt	nt	nt	nt	14
Clc1ccc(OCCN2CCN(c3ncnc4sccc34)CC2)cc1	26*	66*	73*	0	4	15	10
CCN1CCN(S(=O)(=O)Cc2ccccc2Cl)CC1	1	nt	nt	nt	nt	nt	nt
O=C(NC(NC(=S)N1CCOCC1)C(Cl)(Cl)Cl)c1ccc(Cl)cc1 (centres undefined)	24*	30*	-1	-4	2	10	31*	BaF3 tox 2=31*;JAK2V617F conf=60*
CCC[C@H](CN[C@@H](CNC)[C@H](C)CC)NCCc1cc(C(F)(F)F)cc(C(F)(F)F)c1	36*	nt	nt	nt	nt	nt	57*
CCC(NC(=O)Nc1nnc(C(F)(F)F)s1)(C(F)(F)F)C(F)(F)F	26*	98*	89*	5	4	-2	92*
COc1ccc(-n2cc(-c3ccc(Cl)cc3)[nH]c2=S)cc1	-6	-5	-1	0	nt	nt	nt
COc1cc2ncnc(NCc3ccccc3Cl)c2cc1OC	22*	3	5	2	1	11	36*
Cc1ccc(NS(=O)(=O)c2ccc(-c3cnc(C4CC4)o3)cc2)c(C)c1	78*	nt	nt	nt	nt	nt	55*
Cc1nnc(N/N=C/c2c(Cl)cccc2Cl)n1N	102*	-1	0	0	nt	4	-13
CC(C(=O)N1CCN(Cc2ccc3c(c2)OCO3)CC1)n1cc([N+](=O)[O-])cn1 (centres undefined)	-4	nt	nt	nt	nt	nt	nt
COc1ccc(/C=N/NC(=O)c2cccnc2)cc1COc1ccc([N+](=O)[O-])c(C)c1	45*	25*	18	82*	nt	nt	43*	BaF3 tox 2=47*;JAK2V617F conf=93*
Fc1cccc(F)c1-n1c(CN2CCOCC2)csc1=S	-1	-2	6	0	2	15	nt
O=S(=O)(Nc1ccc(F)cc1Cl)c1ccc(-c2cnc(C3CC3)o2)cc1	82*	nt	nt	nt	nt	nt	52*
CCC[C@@H](CNC)NC[C@H](Cc1ccccc1)NCCCCc1ccccc1	24*	nt	nt	nt	nt	nt	101*
CCc1nnc(NC(=O)c2nc(S(=O)(=O)Cc3ccccc3)ncc2Cl)s1	34*	nt	nt	nt	nt	nt	7

Screening results (PubChem BioAssay)
